Laboratory results: ChEMBL document CHEMBL5724801, “EUbOPEN Chemogenomics Library - Multiplex” (2024)
Where “and” joins values, the source holds several entries; their conditions need not be identical. Equal entries are not always repeated.

System: U2OS
Experiment: Multiplex assay against U2OS
Assay type: toxicity, cell-based
Conditions: human
Outline: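 Cells stained live at seeding with Hoechst33342, BioTracker Green Microtubule Cytoskeleton Dye, MitoTracker Red and Annexin V Alexa Fluor 680 were imaged on a CQ1 microscope at 37°C and 5% CO2 after compound addition. Their classification by CellPathfinder machine-learning gating ran from Hoechst high-intensity objects versus normal cells, to healthy, pyknosed or fragmented nuclei among normal cells, to mitotic or apoptotic among pyknosed cells. Tubulin, mitochondrial-mass and membrane-permeability phenotypes are per cents of healthy-nucleus cells.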

[1] = 12 h, 1 µM, compound concentration 1 uM
[2] = 12 h, 10 µM, compound concentration 10 uM
[3] = 24 h, 1 µM, compound concentration 1 uM
[4] = 24 h, 10 µM, compound concentration 10 uM
[5] = 48 h, 1 µM, compound concentration 1 uM
[6] = 48 h, 10 µM, compound concentration 10 uM

CN1CCC(C(=O)c2cccc(NC(=O)c3c(F)cc(F)cc3F)n2)CC1
Population Apoptotic (%) [1]: 90% and 57% | Population Fragmented Nuclei (%) [1]: 20% | Population Healthy Nuclei (%) [1]: 70% and 71% | Population Hoechst High Intensity Objects (%) [1]: 2% and 1% | Population Membrane Permeable-Phenotype (%) [1]: 8% and 9% | Population Mitochondria Different-Phenotype (%) [1]: 3% and 11% | Population Normal (%) [1]: 97% and 98% | Population Pyknosed Nuclei (%) [1]: 9% and 7% | Population Tubulin-Different-Phenotype (%) [1]: 5% and 6% | Total Cell Count [1]: 218 and 89 | Population Apoptotic (%) [2]: 65% and 64% | Population Fragmented Nuclei (%) [2]: 27% and 14% | Population Healthy Nuclei (%) [2]: 63% and 68% | Population Hoechst High Intensity Objects (%) [2]: 1% | Population Membrane Permeable-Phenotype (%) [2]: 14% and 15% | Population Mitochondria Different-Phenotype (%) [2]: 13% and 18% | Population Mitotic Cells (%) [2]: 34% and 35% | Population Normal (%) [2]: 98% | Population Pyknosed Nuclei (%) [2]: 9% and 16% | Population Tubulin-Different-Phenotype (%) [2]: 12% and 15% | Total Cell Count [2]: 270 and 103 | Population Apoptotic (%) [3]: 85% and 72% | Population Fragmented Nuclei (%) [3]: 22% and 18% | Population Healthy Nuclei (%) [3]: 67% and 71% | Population Hoechst High Intensity Objects (%) [3]: 2% and 0% | Population Membrane Permeable-Phenotype (%) [3]: 4% and 6% | Population Mitochondria Different-Phenotype (%) [3]: 3% and 10% | Population Mitotic Cells (%) [3]: 14% and 27% | Population Normal (%) [3]: 97% and 99% | Population Pyknosed Nuclei (%) [3]: 9% | Population Tubulin-Different-Phenotype (%) [3]: 3% and 0% | Total Cell Count [3]: 284 and 113 | Population Apoptotic (%) [4]: 82% and 66% | Population Fragmented Nuclei (%) [4]: 21% and 15% | Population Healthy Nuclei (%) [4]: 68% | Population Hoechst High Intensity Objects (%) [4]: 2% and 5% | Population Membrane Permeable-Phenotype (%) [4]: 8% and 10% | Population Mitochondria Different-Phenotype (%) [4]: 9% and 15% | Population Mitotic Cells (%) [4]: 17% and 33% | Population Normal (%) [4]: 97% and 94% | Population Pyknosed Nuclei (%) [4]: 9% and 15% | Population Tubulin-Different-Phenotype (%) [4]: 5% and 10% | Total Cell Count [4]: 298 and 126 | Population Apoptotic (%) [5]: 100% and 89% | Population Fragmented Nuclei (%) [5]: 17% and 29% | Population Healthy Nuclei (%) [5]: 70% and 57% | Population Hoechst High Intensity Objects (%) [5]: 2% and 5% | Population Membrane Permeable-Phenotype (%) [5]: 4% and 12% | Population Mitochondria Different-Phenotype (%) [5]: 1% and 8% | Population Mitotic Cells (%) [5]: 0% and 10% | Population Normal (%) [5]: 97% and 94% | Population Pyknosed Nuclei (%) [5]: 11% and 13% | Population Tubulin-Different-Phenotype (%) [5]: 2% and 4% | Total Cell Count [5]: 394 and 149 | Population Apoptotic (%) [6]: 85% | Population Fragmented Nuclei (%) [6]: 18% and 15% | Population Healthy Nuclei (%) [6]: 69% | Population Hoechst High Intensity Objects (%) [6]: 3% | Population Membrane Permeable-Phenotype (%) [6]: 8% and 16% | Population Mitochondria Different-Phenotype (%) [6]: 3% and 10% | Population Mitotic Cells (%) [6]: 14% | Population Normal (%) [6]: 96% | Population Pyknosed Nuclei (%) [6]: 12% and 14% | Population Tubulin-Different-Phenotype (%) [6]: 3% and 8% | Total Cell Count [6]: 398 and 189

COc1c(C)cc(NC(=O)c2nn(Cc3ccc(F)cc3)c3c2CN(C(=O)c2ccc[nH]2)C[C@]3(C)C(N)=O)cc1C
Population Apoptotic (%) [1]: 65% and 83% | Population Fragmented Nuclei (%) [1]: 22% and 21% | Population Healthy Nuclei (%) [1]: 65% and 72% | Population Hoechst High Intensity Objects (%) [1]: 2% | Population Membrane Permeable-Phenotype (%) [1]: 8% | Population Mitochondria Different-Phenotype (%) [1]: 3% and 12% | Population Mitotic Cells (%) [1]: 34% and 16% | Population Normal (%) [1]: 97% | Population Pyknosed Nuclei (%) [1]: 12% and 6% | Population Tubulin-Different-Phenotype (%) [1]: 5% and 9% | Total Cell Count [1]: 247 and 102 | Population Apoptotic (%) [2]: 33% and 60% | Population Fragmented Nuclei (%) [2]: 26% and 11% | Population Healthy Nuclei (%) [2]: 43% and 66% | Population Hoechst High Intensity Objects (%) [2]: 9% and 8% | Population Membrane Permeable-Phenotype (%) [2]: 77% and 54% | Population Mitochondria Different-Phenotype (%) [2]: 90% and 97% | Population Mitotic Cells (%) [2]: 66% and 39% | Population Normal (%) [2]: 90% and 91% | Population Pyknosed Nuclei (%) [2]: 29% and 21% | Population Tubulin-Different-Phenotype (%) [2]: 95% and 100% | Total Cell Count [2]: 223 and 119 | Population Apoptotic (%) [3]: 67% and 61% | Population Fragmented Nuclei (%) [3]: 16% and 17% | Population Healthy Nuclei (%) [3]: 71% and 70% | Population Hoechst High Intensity Objects (%) [3]: 5% and 0% | Population Membrane Permeable-Phenotype (%) [3]: 8% and 7% | Population Mitochondria Different-Phenotype (%) [3]: 6% and 2% | Population Mitotic Cells (%) [3]: 32% and 38% | Population Normal (%) [3]: 94% and 99% | Population Pyknosed Nuclei (%) [3]: 12% and 11% | Population Tubulin-Different-Phenotype (%) [3]: 7% and 6% | Total Cell Count [3]: 265 and 111 | Population Apoptotic (%) [4]: 66% and 65% | Population Fragmented Nuclei (%) [4]: 26% and 13% | Population Healthy Nuclei (%) [4]: 41% and 53% | Population Hoechst High Intensity Objects (%) [4]: 12% and 7% | Population Membrane Permeable-Phenotype (%) [4]: 46% and 49% | Population Mitochondria Different-Phenotype (%) [4]: 92% and 91% | Population Mitotic Cells (%) [4]: 33% and 34% | Population Normal (%) [4]: 87% and 92% | Population Pyknosed Nuclei (%) [4]: 31% and 33% | Population Tubulin-Different-Phenotype (%) [4]: 94% and 91% | Total Cell Count [4]: 216 and 123 | Population Apoptotic (%) [5]: 79% and 84% | Population Fragmented Nuclei (%) [5]: 18% and 15% | Population Healthy Nuclei (%) [5]: 68% and 70% | Population Hoechst High Intensity Objects (%) [5]: 2% and 5% | Population Membrane Permeable-Phenotype (%) [5]: 4% and 9% | Population Mitochondria Different-Phenotype (%) [5]: 3% and 4% | Population Mitotic Cells (%) [5]: 20% and 15% | Population Normal (%) [5]: 97% and 94% | Population Pyknosed Nuclei (%) [5]: 13% | Population Tubulin-Different-Phenotype (%) [5]: 2% and 5% | Total Cell Count [5]: 365 and 152 | Population Apoptotic (%) [6]: 84% and 87% | Population Fragmented Nuclei (%) [6]: 31% and 22% | Population Healthy Nuclei (%) [6]: 24% and 47% | Population Hoechst High Intensity Objects (%) [6]: 17% and 9% | Population Membrane Permeable-Phenotype (%) [6]: 69% and 50% | Population Mitochondria Different-Phenotype (%) [6]: 85% and 81% | Population Mitotic Cells (%) [6]: 15% and 12% | Population Normal (%) [6]: 82% and 90% | Population Pyknosed Nuclei (%) [6]: 44% and 29% | Population Tubulin-Different-Phenotype (%) [6]: 90% and 80% | Total Cell Count [6]: 212 and 150

CSc1ccccc1N1CCN(CCCCCC(=O)NC2CCCc3ccccc32)CC1.Cl (stereo unspecified)
Population Apoptotic (%) [1]: 62% and 36% | Population Fragmented Nuclei (%) [1]: 22% and 24% | Population Healthy Nuclei (%) [1]: 61% and 63% | Population Hoechst High Intensity Objects (%) [1]: 9% and 3% | Population Membrane Permeable-Phenotype (%) [1]: 73% and 51% | Population Mitochondria Different-Phenotype (%) [1]: 71% and 85% | Population Mitotic Cells (%) [1]: 37% and 63% | Population Normal (%) [1]: 90% and 96% | Population Pyknosed Nuclei (%) [1]: 15% and 11% | Population Tubulin-Different-Phenotype (%) [1]: 88% and 72% | Total Cell Count [1]: 222 and 101 | Population Apoptotic (%) [2]: 70% and 84% | Population Fragmented Nuclei (%) [2]: 41% and 23% | Population Healthy Nuclei (%) [2]: 39% and 55% | Population Hoechst High Intensity Objects (%) [2]: 8% and 4% | Population Membrane Permeable-Phenotype (%) [2]: 67% and 60% | Population Mitochondria Different-Phenotype (%) [2]: 90% and 92% | Population Mitotic Cells (%) [2]: 29% and 16% | Population Normal (%) [2]: 91% and 95% | Population Pyknosed Nuclei (%) [2]: 18% and 21% | Population Tubulin-Different-Phenotype (%) [2]: 96% and 98% | Total Cell Count [2]: 221 and 125 | Population Apoptotic (%) [3]: 54% and 58% | Population Fragmented Nuclei (%) [3]: 22% and 25% | Population Healthy Nuclei (%) [3]: 60% and 58% | Population Hoechst High Intensity Objects (%) [3]: 6% and 2% | Population Membrane Permeable-Phenotype (%) [3]: 63% and 46% | Population Mitochondria Different-Phenotype (%) [3]: 63% and 74% | Population Mitotic Cells (%) [3]: 45% and 41% | Population Normal (%) [3]: 94% and 97% | Population Pyknosed Nuclei (%) [3]: 17% and 15% | Population Tubulin-Different-Phenotype (%) [3]: 75% and 63% | Total Cell Count [3]: 250 and 111 | Population Apoptotic (%) [4]: 89% and 94% | Population Fragmented Nuclei (%) [4]: 44% and 19% | Population Healthy Nuclei (%) [4]: 28% and 44% | Population Hoechst High Intensity Objects (%) [4]: 6% and 10% | Population Membrane Permeable-Phenotype (%) [4]: 79% and 90% | Population Mitochondria Different-Phenotype (%) [4]: 81% and 56% | Population Mitotic Cells (%) [4]: 10% and 5% | Population Normal (%) [4]: 93% and 89% | Population Pyknosed Nuclei (%) [4]: 26% and 37% | Population Tubulin-Different-Phenotype (%) [4]: 91% and 97% | Total Cell Count [4]: 219 and 112 | Population Apoptotic (%) [5]: 64% and 95% | Population Fragmented Nuclei (%) [5]: 25% and 28% | Population Healthy Nuclei (%) [5]: 53% and 52% | Population Hoechst High Intensity Objects (%) [5]: 8% and 5% | Population Membrane Permeable-Phenotype (%) [5]: 42% and 41% | Population Mitochondria Different-Phenotype (%) [5]: 56% and 63% | Population Normal (%) [5]: 91% and 94% | Population Pyknosed Nuclei (%) [5]: 21% and 18% | Population Tubulin-Different-Phenotype (%) [5]: 50% and 44% | Total Cell Count [5]: 272 and 137 | Population Apoptotic (%) [6]: 98% and 100% | Population Fragmented Nuclei (%) [6]: 43% and 25% | Population Healthy Nuclei (%) [6]: 18% and 20% | Population Hoechst High Intensity Objects (%) [6]: 15% and 11% | Population Membrane Permeable-Phenotype (%) [6]: 77% and 85% | Population Mitochondria Different-Phenotype (%) [6]: 33% and 45% | Population Mitotic Cells (%) [6]: 1% and 0% | Population Normal (%) [6]: 84% and 88% | Population Pyknosed Nuclei (%) [6]: 38% and 54% | Population Tubulin-Different-Phenotype (%) [6]: 75% and 95% | Total Cell Count [6]: 232 and 109
